What was measured:
[1] = target: Cyclin-dependent kinase 1 (Homo sapiens) (UniProt P06493); assay: Inhibition of CDK1 at 10 uM by HTRF assay relative to control
In short: (§1)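 HTRF kinase assay, one panel of kinases. Inhibitor stock 50 µM in 100% DMSO; tested at 10 µM. ATP and substrate at final levels near Km. Final buffer: 50 mM Hepes/NaOH pH 7.4, 40 µM Na3VO4, 0.005% Tween-20, 1 mM DTT, MnCl2 or MgCl2 at kinase-dependent levels. Started by adding ATP/substrate. Reaction run at room temperature, time varied by kinase. Detection mix in 50 mM Hepes pH 7.4, 0.1% BSA, 150 mM KF, incubated ≥1 h at room temperature. Activity expressed as % of uninhibited control; n=2.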

[2] = target: Serine/threonine-protein kinase Chk2 (Homo sapiens) (UniProt O96017); assay: Inhibition of CHK2 at 10 uM by HTRF assay relative to control; in short: as §1
Serine/threonine-protein kinase Chk2 (Homo sapiens), sequence (O96017 whole entry): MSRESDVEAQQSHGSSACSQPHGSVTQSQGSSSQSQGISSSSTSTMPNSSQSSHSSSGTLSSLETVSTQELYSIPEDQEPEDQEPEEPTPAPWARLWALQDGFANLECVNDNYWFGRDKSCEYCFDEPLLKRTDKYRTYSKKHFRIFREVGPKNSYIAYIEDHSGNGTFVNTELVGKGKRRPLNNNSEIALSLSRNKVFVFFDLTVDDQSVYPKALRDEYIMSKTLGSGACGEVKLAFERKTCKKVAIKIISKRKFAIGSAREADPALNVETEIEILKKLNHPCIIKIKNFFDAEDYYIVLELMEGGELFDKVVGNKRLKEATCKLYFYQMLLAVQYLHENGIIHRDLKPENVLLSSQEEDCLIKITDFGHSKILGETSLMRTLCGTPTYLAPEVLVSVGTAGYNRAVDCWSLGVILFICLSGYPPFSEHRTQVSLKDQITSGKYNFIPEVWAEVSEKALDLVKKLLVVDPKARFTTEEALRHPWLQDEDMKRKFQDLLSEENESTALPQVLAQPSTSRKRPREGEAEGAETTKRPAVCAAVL

[3] = target: Ribosomal protein S6 kinase alpha-3 (Homo sapiens) (UniProt P51812); assay: Inhibition of RSK2 at 10 uM by HTRF assay relative to control; in short: as §1
Ribosomal protein S6 kinase alpha-3 (Homo sapiens), sequence (P51812 whole entry): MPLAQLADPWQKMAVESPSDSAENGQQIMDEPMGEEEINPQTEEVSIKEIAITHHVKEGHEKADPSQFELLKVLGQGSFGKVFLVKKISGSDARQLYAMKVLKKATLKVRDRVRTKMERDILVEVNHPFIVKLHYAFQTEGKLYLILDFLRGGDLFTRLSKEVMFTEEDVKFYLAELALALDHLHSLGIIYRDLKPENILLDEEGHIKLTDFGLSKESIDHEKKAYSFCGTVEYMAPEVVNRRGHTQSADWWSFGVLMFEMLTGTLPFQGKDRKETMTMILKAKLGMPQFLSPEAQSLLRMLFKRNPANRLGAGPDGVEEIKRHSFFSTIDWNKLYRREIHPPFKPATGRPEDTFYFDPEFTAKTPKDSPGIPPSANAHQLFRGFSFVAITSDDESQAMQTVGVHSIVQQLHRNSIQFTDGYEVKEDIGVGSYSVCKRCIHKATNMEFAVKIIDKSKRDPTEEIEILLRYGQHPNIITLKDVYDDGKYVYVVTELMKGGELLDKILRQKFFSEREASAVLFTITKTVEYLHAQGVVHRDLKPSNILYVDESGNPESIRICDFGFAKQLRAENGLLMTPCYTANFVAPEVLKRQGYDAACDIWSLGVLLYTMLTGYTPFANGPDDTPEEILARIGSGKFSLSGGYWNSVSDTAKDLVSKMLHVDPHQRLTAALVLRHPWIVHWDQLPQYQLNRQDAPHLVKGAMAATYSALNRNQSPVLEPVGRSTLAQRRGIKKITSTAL

[4] = target: T1, Mitogen-activated protein kinase 12 (Homo sapiens) (UniProt P53778); assay: Inhibition of p38-gamma at 10 uM by HTRF assay relative to control; in short: as §1
T1 sequence (whole entry): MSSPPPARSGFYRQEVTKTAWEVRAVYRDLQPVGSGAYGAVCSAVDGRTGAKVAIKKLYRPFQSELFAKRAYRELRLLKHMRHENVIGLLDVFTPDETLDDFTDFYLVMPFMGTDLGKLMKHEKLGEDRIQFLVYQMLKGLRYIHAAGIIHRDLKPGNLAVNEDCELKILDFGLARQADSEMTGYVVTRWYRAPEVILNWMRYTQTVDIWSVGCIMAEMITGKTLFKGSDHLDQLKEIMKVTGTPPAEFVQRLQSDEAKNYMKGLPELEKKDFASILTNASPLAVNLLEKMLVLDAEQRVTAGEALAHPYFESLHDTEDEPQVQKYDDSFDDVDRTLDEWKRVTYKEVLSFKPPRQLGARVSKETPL

[5] = target: Tyrosine-protein kinase Fes/Fps (Homo sapiens) (UniProt P07332); assay: Inhibition of FES at 10 uM by HTRF assay relative to control; in short: as §1
[6] = target: Tyrosine-protein kinase Lyn (Homo sapiens) (UniProt P07948); assay: Inhibition of Lyn at 10 uM by HTRF assay relative to control; in short: as §1
Tyrosine-protein kinase Lyn (Homo sapiens), sequence (P07948 2-512 limits assumed): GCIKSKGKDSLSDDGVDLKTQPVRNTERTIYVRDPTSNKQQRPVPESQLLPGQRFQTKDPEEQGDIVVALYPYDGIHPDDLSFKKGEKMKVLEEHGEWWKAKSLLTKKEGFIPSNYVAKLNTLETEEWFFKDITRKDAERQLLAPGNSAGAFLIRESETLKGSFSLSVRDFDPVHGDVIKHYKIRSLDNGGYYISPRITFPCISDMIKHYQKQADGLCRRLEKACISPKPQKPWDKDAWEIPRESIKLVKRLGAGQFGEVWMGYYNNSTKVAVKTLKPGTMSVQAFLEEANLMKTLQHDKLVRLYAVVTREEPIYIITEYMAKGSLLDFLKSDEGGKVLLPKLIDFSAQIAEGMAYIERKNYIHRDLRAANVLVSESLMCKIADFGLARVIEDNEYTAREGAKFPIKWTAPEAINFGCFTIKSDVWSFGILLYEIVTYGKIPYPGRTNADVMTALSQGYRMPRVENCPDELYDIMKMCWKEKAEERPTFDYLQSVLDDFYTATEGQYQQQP

[7] = target: Epidermal growth factor receptor (Homo sapiens) (UniProt P00533); assay: Inhibition of EGFR at 10 uM by HTRF assay relative to control; in short: as §1
[8] = target: Receptor-type tyrosine-protein kinase FLT3 (Homo sapiens) (UniProt P36888); assay: Inhibition of FLT3 at 10 uM by HTRF assay relative to control; in short: as §1
[9] = target: T2, Serine/threonine-protein kinase Chk1 (Homo sapiens) (UniProt O14757); assay: Inhibition of CHK1 at 10 uM by HTRF assay relative to control; in short: as §1
T2 sequence (whole entry): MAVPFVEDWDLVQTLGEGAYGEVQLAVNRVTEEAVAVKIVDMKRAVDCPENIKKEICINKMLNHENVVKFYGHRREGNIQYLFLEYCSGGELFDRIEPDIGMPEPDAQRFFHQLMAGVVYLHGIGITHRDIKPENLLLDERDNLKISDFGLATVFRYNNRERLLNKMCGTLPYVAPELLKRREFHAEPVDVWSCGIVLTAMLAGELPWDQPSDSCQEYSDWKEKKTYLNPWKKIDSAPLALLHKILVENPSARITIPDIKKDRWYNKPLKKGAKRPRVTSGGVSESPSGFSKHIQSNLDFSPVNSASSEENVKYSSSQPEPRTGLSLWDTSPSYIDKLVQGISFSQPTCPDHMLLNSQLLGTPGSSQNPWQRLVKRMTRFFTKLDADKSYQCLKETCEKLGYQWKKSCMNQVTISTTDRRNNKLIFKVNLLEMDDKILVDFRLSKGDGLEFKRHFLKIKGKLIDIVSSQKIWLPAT

[10] = target: Rho-associated protein kinase 2 (Homo sapiens) (UniProt O75116); assay: Inhibition of ROCK2 at 10 uM by HTRF assay relative to control; in short: as §1
Rho-associated protein kinase 2 (Homo sapiens), sequence (O75116 whole entry, looked up): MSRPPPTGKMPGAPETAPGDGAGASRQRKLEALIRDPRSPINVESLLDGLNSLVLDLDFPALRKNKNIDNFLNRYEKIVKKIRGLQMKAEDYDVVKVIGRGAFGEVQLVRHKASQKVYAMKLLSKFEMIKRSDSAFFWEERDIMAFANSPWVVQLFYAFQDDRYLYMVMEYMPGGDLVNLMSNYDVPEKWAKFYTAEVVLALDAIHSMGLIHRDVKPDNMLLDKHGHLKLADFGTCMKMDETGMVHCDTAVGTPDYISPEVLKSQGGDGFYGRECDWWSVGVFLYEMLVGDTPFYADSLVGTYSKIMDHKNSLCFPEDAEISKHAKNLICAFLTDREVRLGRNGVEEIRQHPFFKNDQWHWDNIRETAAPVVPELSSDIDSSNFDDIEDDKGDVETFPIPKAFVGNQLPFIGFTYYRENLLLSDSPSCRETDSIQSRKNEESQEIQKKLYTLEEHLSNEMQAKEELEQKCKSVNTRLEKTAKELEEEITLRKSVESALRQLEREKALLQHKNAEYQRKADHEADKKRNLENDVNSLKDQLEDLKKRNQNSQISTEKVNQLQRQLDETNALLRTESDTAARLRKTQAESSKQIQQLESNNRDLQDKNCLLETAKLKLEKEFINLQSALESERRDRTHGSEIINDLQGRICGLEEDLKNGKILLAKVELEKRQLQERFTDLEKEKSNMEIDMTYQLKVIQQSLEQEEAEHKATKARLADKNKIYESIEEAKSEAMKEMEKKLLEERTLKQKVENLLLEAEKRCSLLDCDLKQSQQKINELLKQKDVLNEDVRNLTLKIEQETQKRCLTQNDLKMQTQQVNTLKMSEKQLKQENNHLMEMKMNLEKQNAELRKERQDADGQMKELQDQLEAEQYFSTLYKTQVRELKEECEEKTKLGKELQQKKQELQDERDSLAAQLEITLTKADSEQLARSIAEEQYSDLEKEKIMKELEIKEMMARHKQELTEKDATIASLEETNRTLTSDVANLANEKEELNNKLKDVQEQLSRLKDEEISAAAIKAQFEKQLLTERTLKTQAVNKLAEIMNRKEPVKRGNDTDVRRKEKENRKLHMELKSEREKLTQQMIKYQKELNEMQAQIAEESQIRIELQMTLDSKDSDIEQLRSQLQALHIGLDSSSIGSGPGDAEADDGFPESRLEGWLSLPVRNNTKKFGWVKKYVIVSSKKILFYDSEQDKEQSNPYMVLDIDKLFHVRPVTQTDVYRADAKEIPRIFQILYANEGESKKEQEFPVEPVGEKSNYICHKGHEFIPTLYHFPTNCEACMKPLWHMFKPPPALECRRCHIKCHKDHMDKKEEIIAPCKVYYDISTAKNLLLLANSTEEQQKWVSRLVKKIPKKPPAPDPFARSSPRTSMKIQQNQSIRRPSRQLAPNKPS

[11] = target: High affinity nerve growth factor receptor (Homo sapiens) (UniProt P04629); assay: Inhibition of TrkA at 10 uM by HTRF assay relative to control; in short: as §1
[12] = target: Ribosomal protein S6 kinase beta-1 (Homo sapiens) (UniProt P23443); assay: Inhibition of p70S6K at 10 uM by HTRF assay relative to control; in short: as §1
Ribosomal protein S6 kinase beta-1 (Homo sapiens), sequence (P23443 whole entry, looked up): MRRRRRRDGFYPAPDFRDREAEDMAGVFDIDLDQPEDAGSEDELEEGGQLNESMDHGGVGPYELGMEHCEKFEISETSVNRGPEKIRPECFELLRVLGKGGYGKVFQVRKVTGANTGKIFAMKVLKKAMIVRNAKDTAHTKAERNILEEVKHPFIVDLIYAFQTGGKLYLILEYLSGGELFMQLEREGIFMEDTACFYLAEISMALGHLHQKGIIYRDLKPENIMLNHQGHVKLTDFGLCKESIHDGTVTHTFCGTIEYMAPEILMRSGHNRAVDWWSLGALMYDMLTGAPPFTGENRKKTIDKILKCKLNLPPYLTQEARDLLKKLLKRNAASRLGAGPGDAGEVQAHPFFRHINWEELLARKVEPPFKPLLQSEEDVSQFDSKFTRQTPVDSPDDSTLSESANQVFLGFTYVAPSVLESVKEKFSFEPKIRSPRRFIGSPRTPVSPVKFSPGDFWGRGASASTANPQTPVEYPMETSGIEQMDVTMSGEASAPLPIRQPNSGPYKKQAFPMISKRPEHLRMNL

[13] = target: Protein kinase C gamma type (Homo sapiens) (UniProt P05129); assay: Inhibition of PKCgamma at 10 uM by HTRF assay relative to control; in short: as §1
[14] = Inhibition of IRK at 10 uM by HTRF assay relative to control; in short: as §1
[15] = target: T3, Inhibitor of nuclear factor kappa-B kinase subunit beta (Homo sapiens) (UniProt O14920); assay: Inhibition of IKK-beta at 10 uM by HTRF assay relative to control; in short: as §1
T3 sequence (whole entry): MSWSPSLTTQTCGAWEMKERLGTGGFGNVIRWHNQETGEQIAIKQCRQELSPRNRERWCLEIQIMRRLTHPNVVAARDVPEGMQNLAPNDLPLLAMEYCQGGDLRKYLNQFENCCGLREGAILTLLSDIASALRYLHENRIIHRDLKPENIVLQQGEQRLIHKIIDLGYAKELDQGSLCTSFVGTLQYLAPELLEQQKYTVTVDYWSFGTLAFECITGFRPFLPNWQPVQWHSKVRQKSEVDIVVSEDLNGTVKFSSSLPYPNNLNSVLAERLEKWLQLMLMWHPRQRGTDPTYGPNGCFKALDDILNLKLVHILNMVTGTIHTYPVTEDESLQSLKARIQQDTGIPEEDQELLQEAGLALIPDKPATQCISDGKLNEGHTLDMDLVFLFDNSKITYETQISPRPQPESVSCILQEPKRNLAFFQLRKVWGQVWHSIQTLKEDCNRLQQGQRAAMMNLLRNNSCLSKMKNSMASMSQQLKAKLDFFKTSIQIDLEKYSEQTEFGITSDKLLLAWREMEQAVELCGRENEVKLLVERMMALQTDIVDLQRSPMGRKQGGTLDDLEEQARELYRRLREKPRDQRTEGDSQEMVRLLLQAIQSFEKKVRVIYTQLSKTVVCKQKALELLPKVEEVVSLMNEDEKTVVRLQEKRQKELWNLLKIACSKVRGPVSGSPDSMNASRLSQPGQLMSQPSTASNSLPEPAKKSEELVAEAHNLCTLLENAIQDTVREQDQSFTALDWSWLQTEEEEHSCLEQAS

[16] = target: Protein-tyrosine kinase 6 (Homo sapiens) (UniProt Q13882); assay: Inhibition of Brk at 10 uM by HTRF assay relative to control; in short: as §1
[17] = target: Mitogen-activated protein kinase 9 (Homo sapiens) (UniProt P45984); assay: Inhibition of JNK2 at 10 uM by HTRF assay relative to control; in short: as §1
Mitogen-activated protein kinase 9 (Homo sapiens), sequence (P45984 whole entry, looked up): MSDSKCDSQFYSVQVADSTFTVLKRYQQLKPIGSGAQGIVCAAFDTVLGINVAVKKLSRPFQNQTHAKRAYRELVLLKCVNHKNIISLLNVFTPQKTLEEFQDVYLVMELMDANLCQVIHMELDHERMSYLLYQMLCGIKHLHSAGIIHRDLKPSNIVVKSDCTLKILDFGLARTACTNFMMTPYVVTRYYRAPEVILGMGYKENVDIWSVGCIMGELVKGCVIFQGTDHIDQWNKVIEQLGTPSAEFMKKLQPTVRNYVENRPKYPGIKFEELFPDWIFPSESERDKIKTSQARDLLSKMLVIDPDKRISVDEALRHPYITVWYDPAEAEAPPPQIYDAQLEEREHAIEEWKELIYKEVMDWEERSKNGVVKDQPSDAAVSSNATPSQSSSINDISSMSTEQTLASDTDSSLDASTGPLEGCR

Row | Compound | inhibition [1] | inhibition [2] | inhibition [3] | inhibition [4] | inhibition [5] | inhibition [6] | inhibition [7] | inhibition [8] | inhibition [9] | inhibition [10] | inhibition [11] | inhibition [12] | inhibition [13] | inhibition [14] | inhibition [15] | inhibition [16] | inhibition [17]
1 | COC(=O)C(CO)NC(=O)[C@@H]1CCCN1c1nccc(Oc2cccc(C)c2)n1 (stereo partly drawn) | 0% | 3% | 0% | 0% | 0% | 6% | 0% | 0% | 1% | 0% | 4% | 5% | 4% | 0% | 1% | 13% | 8%
2 | O=C(NCc1cccnc1)c1cccc(-c2ccc(Nc3ccc4ncsc4c3)nn2)c1 | 0% | 28% | 62% | 5% | 18% | 48% | 27% | 98% | 6% | 93% | 0% | 79% | 28% | 73% | 52% | 48% | 51%
3 | Cc1cccc(N(C)c2cc(Nc3cccc(C(=O)NCc4ccncc4)c3)ncn2)c1 | 7% | 5% | 3% | 3% | 22% | 19% | 100% | 13% | 3% | 0% | 13% | 9% | 2% | 0% | 0% | 0% | 21%
4 | Cc1cccc(N(C)c2cc(N3CCN(CC(=O)Nc4nc(-c5ccccc5)cs4)CC3)ncn2)c1 | 0% | 0% | 0% | 3% | 0% | 2% | 0% | 0% | 1% | 0% | 8% | 3% | 0% | 0% | 9% | 22% | 0%
5 | Cc1cccc(Oc2ccnc(N3CCC[C@H]3C(=O)NCc3cccnc3)n2)c1 | 0% | 4% | 0% | 0% | 5% | 6% | 0% | 0% | 0% | 0% | 4% | 16% | 6% | 0% | 0% | 0% | 4%
6 | O=C(c1nc(SCc2ccc(Cl)cc2)n2ccccc12)N1CCN(c2ncnc3c2CN(Cc2ccccc2)CC3)CC1 | 0% | 0% | 0% | 0% | 0% | 1% | 0% | 0% | 5% | 0% | 5% | 3% | 4% | 0% | 2% | 9% | 1%
7 | Cc1cccc(Oc2ccnc(N3CCN(C(=O)c4c(C)noc4C)CC3)n2)c1 | 0% | 3% | 0% | 7% | 7% | 0% | 0% | 0% | 3% | 0% | 8% | 5% | 3% | 0% | 3% | 2% | 6%
8 | CC(=O)CCCCC(=O)N1CCN(c2nccc(Oc3cccc(C)c3)n2)CC1 | 0% | 0% | 0% | 0% | 16% | 3% | 0% | 0% | 4% | 0% | 0% | 3% | 0% | 0% | 4% | 3% | 11%
9 | Cc1cccc(N(C)c2cc(Nc3cccc(C(=O)N4CCCC5CCCCC54)c3)ncn2)c1 (stereo not drawn) | 0% | 2% | 0% | 1% | 7% | 9% | 84% | 0% | 2% | 0% | 12% | 12% | 5% | 0% | 7% | 32% | 0%
10 | Nc1nc(Nc2ccccc2)cc(N2CCC(C(=O)NCCc3ccccn3)CC2)n1 | 0% | 0% | 0% | 6% | 0% | 1% | 0% | 0% | 0% | 0% | 5% | 5% | 5% | 0% | 1% | 10% | 1%
11 | Cc1cccc(Oc2ccnc(N3CCC[C@H]3C(=O)NCCCn3ccnc3)n2)c1 | 0% | 0% | 0% | 0% | 2% | 1% | 0% | 0% | 3% | 0% | 7% | 7% | 1% | 1% | 2% | 0% | 7%
12 | CN(CCc1ccccn1)C(=O)c1cccc(Nc2nccc(Nc3ccc4ncsc4c3)n2)c1 | 0% | 7% | 35% | 1% | 51% | 48% | 23% | 98% | 0% | 7% | 56% | 19% | 27% | 34% | 36% | 78% | 53%
13 | CN(C)c1ccc(C(=O)N2CCN(c3ncnc4c3CN(Cc3ccccc3)CC4)CC2)c2ccccc12 | 0% | 6% | 0% | 0% | 2% | 0% | 0% | 0% | 4% | 0% | 7% | 3% | 4% | 0% | 1% | 0% | 1%
14 | Cc1cccc(N(C)c2cc(N3CCN(C(=O)Cc4c[nH]c5ccccc45)CC3)ncn2)c1 | 0% | 0% | 0% | 3% | 24% | 6% | 0% | 0% | 4% | 0% | 2% | 7% | 2% | 0% | 3% | 16% | 5%
